Measurements reported in ChEMBL document CHEMBL1139434, “Highly potent 1-aminocyclohexane-1-carboxylic acid substituted V2 agonists of arginine vasopressin” (J Med Chem, 2004).
Where a SMILES comes first, the peptide text is derived from it. [ ]: non-standard residue; d: D form. The star is where a group is joined. Cyclohexylacetyl(1-SH) = O=C(CC1(S)CCCCC1)*; Ac6c = NC1(C(=O)O)CCCCC1

Columns and labels:
Rattus norvegicus [1] = species: Rattus norvegicus; test: (§1) Compound was evaluated for vasopressor activity in phenoxybenzamine-treated male rats; format: functional, organism-based; conditions: read-out: pA2 (converted)
In short: (§2)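 Pressor response measured in phenoxybenzamine-treated male Wistar rats, with synthetic arginine vasopressin as standard. Dose–response curves built from single administrations, or cumulatively without washing between increasing doses. Values are means of three to five separate experiments.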

Rattus norvegicus [2] = species: Rattus norvegicus; test: Compound was evaluated for antidiuretic activity with t1/2 of 60 in male rats by modified Burn test; format: functional, Urine
Rattus norvegicus [3] = species: Rattus norvegicus; test: Compound was evaluated for antidiuretic activity with t1/2 of 200 min in male rats by modified Burn test; format: functional, Urine
Rattus norvegicus [4] = species: Rattus norvegicus; test: Compound was evaluated for in vitro uterotonic activity in the absence of magnesium ions in female wistar rats; format: functional; conditions: for Kb: read-out: pA2 (converted)
In short: (§3)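 Uterus from Wistar females estrogenized 48 h beforehand, tested in vitro in the absence of magnesium ions. Synthetic oxytocin was the standard. Dose–response curves built from single additions, or cumulatively without washing between increasing doses. Values are means of three to five separate experiments.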

Rattus norvegicus [5] = species: Rattus norvegicus; test: Compound was evaluated for vasopressor activity in phenoxybenzamine-treated male rats; range is 346-370; format: functional; in short: as §2
Rattus norvegicus [6] = species: Rattus norvegicus; test: Compound was evaluated for antidiuretic activity with t1/2 of 60 min in male rats by modified Burn test; range is 1300-1745; format: functional, Urine
Rattus norvegicus [7] = species: Rattus norvegicus; test: Compound was evaluated for in vitro uterotonic activity in the absence of magnesium ions in female wistar rats; range is 27-63; format: functional; in short: as §3
Rattus norvegicus [8] = species: Rattus norvegicus; test: as §1; format: functional; in short: as §2
Rattus norvegicus [9] = species: Rattus norvegicus; test: Compound was evaluated for antidiuretic activity with t1/2 of 60 min in male rats by modified Burn test; range is 750-900; format: functional, Urine
Rattus norvegicus [10] = species: Rattus norvegicus; test: Compound was evaluated for in vitro uterotonic activity in the absence of magnesium ions in female wistar rats; range is 1.5-5.1; format: functional; in short: as §3
Rattus norvegicus [11] = species: Rattus norvegicus; test: Compound was evaluated for antidiuretic activity with t1/2 of 60 min in male rats by modified Burn test; range is 800-50000; format: functional, Urine
Rattus norvegicus [12] = species: Rattus norvegicus; test: Compound was evaluated for antidiuretic activity with t1/2 of 60 min in male rats by modified Burn test; range is 114-257; format: functional, Urine

SMILES	Activity (Rattus norvegicus [2]) [IU/mg]	Activity (Rattus norvegicus [3]) [IU/mg]	Kb (Rattus norvegicus [4]) [nM]	Activity (Rattus norvegicus [8]) [IU/mg]	Activity (Rattus norvegicus [4]) [IU/mg]	other results
NC(=O)CC[C@H](NC(=O)[C@H](Cc1ccccc1)NC(=O)C1(NC(=O)CC2(S)CCCCC2)CCCCC1)C(=O)N[C@@H](CC(N)=O)C(=O)N[C@@H](CS)C(=O)N1CCC[C@H]1C(=O)N[C@@H](CCCN=C(N)N)C(=O)NCC(N)=O	~0.1	~1.4	46.8	–	–	Kb (Rattus norvegicus [1]): 55 nM
NC(=O)CC[C@H](NC(=O)[C@H](Cc1ccccc1)NC(=O)[C@H](Cc1ccc(O)cc1)NC(=O)CCS)C(=O)N[C@@H](CC(N)=O)C(=O)N[C@@H](CS)C(=O)N1CCC[C@H]1C(=O)N[C@@H](CCCN=C(N)N)C(=O)NCC(N)=O	–	–	–	–	–	Activity (Rattus norvegicus [5]): <370 IU/mg; Activity (Rattus norvegicus [6]): <1745 IU/mg; Activity (Rattus norvegicus [7]): <63 IU/mg
NC(=O)CC[C@H](NC(=O)C1(NC(=O)[C@H](Cc2ccc(O)cc2)NC(=O)CCS)CCCCC1)C(=O)N[C@@H](CC(N)=O)C(=O)N[C@@H](CS)C(=O)N1CCC[C@H]1C(=O)N[C@H](CCCN=C(N)N)C(=O)NCC(N)=O	<4	–	–	0	0	–
NC(=O)CC[C@H](NC(=O)[C@H](Cc1ccccc1)NC(=O)C1(NC(=O)[C@@H](N)CS)CCCCC1)C(=O)N[C@@H](CC(N)=O)C(=O)N[C@@H](CS)C(=O)N1CCC[C@H]1C(=O)N[C@H](CCCN=C(N)N)C(=O)NCC(N)=O	–	~9300	~2000	–	–	Activity (Rattus norvegicus [9]): <900 IU/mg; Kb (Rattus norvegicus [1]): ~1580 nM
NC(=O)CC[C@H](NC(=O)[C@H](Cc1ccccc1)NC(=O)C1(NC(=O)CC2(S)CCCCC2)CCCCC1)C(=O)N[C@@H](CC(N)=O)C(=O)N[C@@H](CS)C(=O)N1CCC[C@H]1C(=O)N[C@H](CCCN=C(N)N)C(=O)NCC(N)=O	<4	–	47.9	–	–	Kb (Rattus norvegicus [1]): 234 nM
CC(C)[C@H](NC(=O)C1(NC(=O)[C@H](Cc2ccc(O)cc2)NC(=O)CC2(S)CCCCC2)CCCCC1)C(=O)N[C@@H](CC(N)=O)C(=O)N[C@@H](CS)C(=O)N1CCC[C@H]1C(=O)N[C@@H](CCCN=C(N)N)C(=O)NCC(N)=O ({Cyclohexylacetyl(1-SH)}-Y[Ac6c]VNCPRG-NH2)	<4	–	≥ 1000	0	–	–
NC(=O)CC[C@H](NC(=O)[C@H](Cc1ccccc1)NC(=O)C1(NC(=O)[C@@H](N)CS)CCCCC1)C(=O)N[C@@H](CC(N)=O)C(=O)N[C@@H](CS)C(=O)N1CCC[C@H]1C(=O)N[C@@H](CCCN=C(N)N)C(=O)NCC(N)=O	–	~9300	~2510	56.6	–	Activity (Rattus norvegicus [9]): <900 IU/mg
NC(=O)CC[C@H](NC(=O)C1(NC(=O)[C@H](Cc2ccc(O)cc2)NC(=O)CCS)CCCCC1)C(=O)N[C@@H](CC(N)=O)C(=O)N[C@@H](CS)C(=O)N1CCC[C@H]1C(=O)N[C@@H](CCCN=C(N)N)C(=O)NCC(N)=O	~0.8	~25	–	0.34	<0.04	–
NC(=O)CC[C@H](NC(=O)C1(NC(=O)[C@H](Cc2ccc(O)cc2)NC(=O)[C@@H](N)CS)CCCCC1)C(=O)N[C@@H](CC(N)=O)C(=O)N[C@@H](CS)C(=O)N1CCC[C@H]1C(=O)N[C@H](CCCN=C(N)N)C(=O)NCC(N)=O	~0.1	~1.4	–	0	0	–
CC(C)[C@H](NC(=O)C1(NC(=O)[C@H](Cc2ccc(O)cc2)NC(=O)[C@@H](N)CS)CCCCC1)C(=O)N[C@@H](CC(N)=O)C(=O)N[C@@H](CS)C(=O)N1CCC[C@H]1C(=O)N[C@@H](CCCN=C(N)N)C(=O)NCC(N)=O (H-CY[Ac6c]VNCPRG-NH2)	<0.4	–	–	0	0	–
NC(=O)CC[C@H](NC(=O)[C@H](Cc1ccccc1)NC(=O)[C@H](Cc1ccc(O)cc1)NC(=O)CC1(S)CCCCC1)C(=O)N[C@@H](CC(N)=O)C(=O)N[C@@H](CS)C(=O)N1CCC[C@H]1C(=O)N[C@@H](CCCN=C(N)N)C(=O)NCC(N)=O ({Cyclohexylacetyl(1-SH)}-YFQNCPRG-NH2)	0.03	–	–	–	–	Kb (Rattus norvegicus [1]): 4.47 nM
NC(=O)CC[C@H](NC(=O)[C@H](Cc1ccccc1)NC(=O)C1(NC(=O)CCS)CCCCC1)C(=O)N[C@@H](CC(N)=O)C(=O)N[C@@H](CS)C(=O)N1CCC[C@H]1C(=O)N[C@@H](CCCN=C(N)N)C(=O)NCC(N)=O	~4500	~50000	794	17.2	0.71	–
N=C(N)NCCC[C@H](NC(=O)[C@@H]1CCCN1C(=O)[C@@H]1CSSC[C@H](N)C(=O)N[C@@H](Cc2ccc(O)cc2)C(=O)N[C@@H](Cc2ccccc2)C(=O)N[C@@H](CCC(N)=O)C(=O)N[C@@H](CC(N)=O)C(=O)N1)C(=O)NCC(N)=O [VASOPRESSIN]	465	–	–	412	17	–
CC(C)[C@H](NC(=O)[C@H](Cc1ccccc1)NC(=O)C1(NC(=O)[C@@H](N)CS)CCCCC1)C(=O)N[C@@H](CC(N)=O)C(=O)N[C@@H](CS)C(=O)N1CCC[C@H]1C(=O)N[C@@H](CCCN=C(N)N)C(=O)NCC(N)=O (H-C[Ac6c]FVNCPRG-NH2)	~2300	~23000	126	0.9	–	–
CC(C)[C@H](NC(=O)C1(NC(=O)[C@H](Cc2ccc(O)cc2)NC(=O)CCS)CCCCC1)C(=O)N[C@@H](CC(N)=O)C(=O)N[C@@H](CS)C(=O)N1CCC[C@H]1C(=O)N[C@H](CCCN=C(N)N)C(=O)NCC(N)=O	450	4500	–	0	0	–
CC(C)[C@H](NC(=O)[C@H](Cc1ccccc1)NC(=O)[C@H](Cc1ccc(O)cc1)NC(=O)[C@@H](N)CS)C(=O)N[C@@H](CC(N)=O)C(=O)N[C@@H](CS)C(=O)N1CCC[C@H]1C(=O)N[C@@H](CCCN=C(N)N)C(=O)NCC(N)=O (H-CYFVNCPRG-NH2)	738	–	–	32	–	–
CC(C)[C@H](NC(=O)[C@H](Cc1ccccc1)NC(=O)C1(NC(=O)CCS)CCCCC1)C(=O)N[C@@H](CC(N)=O)C(=O)N[C@@H](CS)C(=O)N1CCC[C@H]1C(=O)N[C@H](CCCN=C(N)N)C(=O)NCC(N)=O	~4500	~50000	15.5	–	–	Kb (Rattus norvegicus [1]): 724 nM
NC(=O)CC[C@H](NC(=O)[C@H](Cc1ccccc1)NC(=O)[C@H](Cc1ccc(O)cc1)NC(=O)CCS)C(=O)N[C@@H](CC(N)=O)C(=O)N[C@@H](CS)C(=O)N1CCC[C@H]1C(=O)N[C@H](CCCN=C(N)N)C(=O)NCC(N)=O	–	–	–	–	–	Activity (Rattus norvegicus [10]): <5.1 IU/mg; Activity (Rattus norvegicus [11]): <50000 IU/mg
NC(=O)CC[C@H](NC(=O)C1(NC(=O)[C@H](Cc2ccc(O)cc2)NC(=O)[C@@H](N)CS)CCCCC1)C(=O)N[C@@H](CC(N)=O)C(=O)N[C@@H](CS)C(=O)N1CCC[C@H]1C(=O)N[C@@H](CCCN=C(N)N)C(=O)NCC(N)=O	~0.1	~1.4	–	0.24	0	–
NC(=O)CC[C@H](NC(=O)[C@H](Cc1ccccc1)NC(=O)C1(NC(=O)CCS)CCCCC1)C(=O)N[C@@H](CC(N)=O)C(=O)N[C@@H](CS)C(=O)N1CCC[C@H]1C(=O)N[C@H](CCCN=C(N)N)C(=O)NCC(N)=O	~4500	~50000	316	–	0.31	–
NC(=O)CC[C@H](NC(=O)[C@H](Cc1ccccc1)NC(=O)[C@H](Cc1ccc(O)cc1)NC(=O)[C@@H](N)CS)C(=O)N[C@@H](CC(N)=O)C(=O)N[C@@H](CS)C(=O)N1CCC[C@H]1C(=O)N[C@H](CCCN=C(N)N)C(=O)NCC(N)=O	–	–	–	4.1	0.4	Activity (Rattus norvegicus [12]): <257 IU/mg
